In ChEMBL document CHEMBL1833879, “Anti-obesity effects of the methanolic extract and chakasaponins from the flower buds of Camellia sinensis in mice” (2011):
Active and inactive are the calls of the source. The calls are words filed in the database; no cut-off is given here.

Key:
[1] = system: Mus musculus; experiment: Antiobesity activity in ddY mouse assessed as food intake at 50 mg/kg, po measured upto 3 days (RVb = 15.2 g); type: functional
[2] = system: Mus musculus; experiment: Antiobesity activity in capsaicin treated ddY mouse assessed as gastric emptying at 25 mg/kg, po measured for 30 mins by Phenol red method (RVb = 87.7 +/- 2.3 %); type: functional, Stomach
[3] = system: Mus musculus; experiment: Antiobesity activity in ddY mouse assessed as gastric emptying at 50 mg/kg, po measured for 30 mins by Phenol red method (RVb = 90.4 +/- 1.2 %); type: functional, Stomach
[4] = system: Mus musculus; experiment: Antiobesity activity in ddY mouse assessed as gastric emptying at 25 mg/kg, po measured for 30 mins by Phenol red method (RVb = 90.4 +/- 1.2 %); type: functional, Stomach
[5] = system: Mus musculus; experiment: Antiobesity activity in capsaicin-treated ddY mouse assessed as reduction in food intake at 50 mg/kg, po for 3 days; type: functional, organism-based; parameters: dose 50 mg/kg
[6] = system: Mus musculus; experiment: Antiobesity activity in ddY mouse assessed as inhibition of AgRP mRNA level in hypothalamus at 50 mg/kg, po for 4 days relative to control; type: functional
Method in brief: (§1)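 Male ddY mice dosed po once daily at 15:00–17:00 for 4 d. Hypothalamus dissected 1 h after final dose, held in RNAlater, total RNA extracted. NPY and AgRP mRNA quantified by SYBR qPCR (40 cycles, annealing 58 °C) by relative quantification normalised to β-actin and expressed as ratio to control; n = 6, mean ± SEM.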

[7] = system: Mus musculus; experiment: Antiobesity activity in ddY mouse assessed as inhibition of AgRP mRNA level in hypothalamus at 25 mg/kg, po for 4 days relative to control; type: functional; method in brief: as §1
[8] = system: Mus musculus; experiment: Antiobesity activity in ddY mouse assessed as inhibition of neuropeptide Y mRNA level in hypothalamus at 50 mg/kg, po for 4 days relative to control; type: functional; method in brief: as §1
[9] = system: Mus musculus; experiment: Antiobesity activity in ddY mouse assessed as inhibition of neuropeptide Y mRNA level in hypothalamus at 25 mg/kg, po for 4 days relative to control; type: functional; method in brief: as §1
[10] = system: Mus musculus; experiment: Antiobesity activity in capsaicin treated ddY mouse assessed as inhibition of gastric emptying at 50 mg/kg, po measured for 30 mins by Phenol red method (RVb = 87.7 +/- 2.3 %); type: functional, Stomach; parameters: scale not given: the % may be the effect or the level left
[11] = system: Mus musculus; experiment: Antiobesity activity in ddY mouse assessed as inhibition of food intake at 50 mg/kg, po; type: functional, organism-based; parameters: dose 50 mg/kg
[12] = system: Ileum; experiment: Induction of 5-HT release from ddY mouse ileum assessed per gram of tissue at 100 µM after 20 mins by HPLC (RVb = 11.2 +/- 1.3 ng/g tissue)
[13] = system: Ileum; experiment: Induction of 5-HT release from ddY mouse ileum assessed per gram of tissue at 1000 µM after 20 mins by HPLC (RVb = 11.2 +/- 1.3 ng/g tissue)
[14] = system: Ileum; experiment: Induction of 5-HT release from ddY mouse ileum assessed as remaining 5-HT per gram of tissue at 100 uM after 20 mins by HPLC (RVb = 68.8 +/- 12.4 ng/g tissue)
[15] = system: Ileum; experiment: Induction of 5-HT release from ddY mouse ileum assessed as remaining 5-HT per gram of tissue at 1000 µM after 20 mins by HPLC (RVb = 68.8 +/- 12.4 ng/g tissue)
[16] = system: Ileum; experiment: Induction of 5-HT release from ddY mouse ileum assessed as remaining 5-HT per mg of protein at 100 µM after 20 mins by HPLC (RVb = 0.861 +/- 0.164 ng/mg protein)
[17] = system: Ileum; experiment: Induction of 5-HT release from ddY mouse ileum assessed as remaining 5-HT per mg of protein at 1000 µM after 20 mins by HPLC (RVb = 0.861 +/- 0.164 ng/mg protein)
[18] = system: Mus musculus; experiment: Antiobesity activity in capsaicin treated ddY mouse assessed as gastric emptying at 50 mg/kg, po measured for 30 mins by Phenol red method (RVb = 85.8 +/- 2 %); type: functional, Stomach
[19] = system: Mus musculus; experiment: Antiobesity activity in capsaicin-treated ddY mouse assessed as gastric emptying at 25 mg/kg, po measured for 30 mins by Phenol red method (RVb = 85.8 +/- 2 %); type: functional, Stomach
[20] = system: Mus musculus; experiment: Antiobesity activity in ddY mouse assessed as gastric emptying at 50 mg/kg, po measured for 30 mins by Phenol red method (RVb = 86.6 +/- 1.8 %); type: functional, Stomach
[21] = system: Mus musculus; experiment: Antiobesity activity in ddY mouse assessed as gastric emptying at 25 mg/kg, po measured for 30 mins by Phenol red method (RVb = 86.6 +/- 1.8 %); type: functional, Stomach

SMILES: C/C=C(\C)C(=O)O[C@H]1[C@H](OC(C)=O)[C@]2(CO)[C@H](O)[C@H](O)[C@]3(C)C(=CC[C@@H]4[C@@]5(C)CC[C@H](O[C@@H]6O[C@H](C(=O)O)[C@@H](O)[C@H](O[C@@H]7OC[C@H](O)[C@H](O)[C@H]7O[C@@H]7OC[C@@H](O)[C@H](O)[C@H]7O)[C@H]6O[C@@H]6O[C@H](CO)[C@H](O)[C@H](O)[C@H]6O)C(C)(C)[C@@H]5CC[C@]43C)[C@@H]2CC1(C)C [CHAKASAPONIN III]
- Activity [1]: 12.6 g

SMILES: C/C=C(\C)C(=O)O[C@H]1[C@H](OC(=O)/C(C)=C/C)[C@]2(CO)[C@H](O)[C@H](O)[C@]3(C)C(=CC[C@@H]4[C@@]5(C)CC[C@H](O[C@@H]6O[C@H](C(=O)O)[C@@H](O)[C@H](O[C@@H]7OC[C@H](O)[C@H](O)[C@H]7O[C@@H]7OC[C@@H](O)[C@H](O)[C@H]7O)[C@H]6O[C@@H]6O[C@H](CO)[C@H](O)[C@H](O)[C@H]6O)C(C)(C)[C@@H]5CC[C@]43C)[C@@H]2CC1(C)C [CHAKASAPONIN II]
- Activity [2]: 81.4%
- Activity [3]: 57.6%
- Activity [4]: 77.9%
- Activity [5]: Active
- fold change (FC) [6]: 1.03
- fold change (FC) [7]: 1.08
- fold change (FC) [8]: 0.63
- fold change (FC) [9]: 1.09
- Activity [10]: 67.1%
- inhibition [11]: Active
- Activity [12]: 15.6 ng/g
- Activity [13]: 28.3 ng/g
- Activity [14]: 50.8 ng/g
- Activity [15]: 31.6 ng/g
- Activity [16]: 0.659 ng/mg
- Activity [17]: 0.396 ng/mg

SMILES: CC1(C)C[C@H]2C3=CC[C@@H]4[C@@]5(C)CC[C@H](O[C@@H]6O[C@H](C(=O)O)[C@@H](O)[C@H](O[C@@H]7OC[C@H](O)[C@H](O)[C@H]7O[C@@H]7OC[C@@H](O)[C@H](O)[C@H]7O)[C@H]6O[C@@H]6O[C@H](CO)[C@H](O)[C@H](O)[C@H]6O)C(C)(C)[C@@H]5CC[C@@]4(C)[C@]3(C)[C@@H](O)[C@@H](O)[C@@]2(CO)[C@@H](O)[C@@H]1O
- inhibition [6]: inactive
- inhibition [7]: inactive
- inhibition [9]: inactive

SMILES: C/C=C(\C)C(=O)O[C@H]1[C@H](OC(C)=O)[C@]2(CO)[C@H](O)C[C@]3(C)C(=CC[C@@H]4[C@@]5(C)CC[C@H](O[C@@H]6O[C@H](C(=O)O)[C@@H](O)[C@H](O[C@@H]7OC[C@H](O)[C@H](O)[C@H]7O[C@@H]7OC[C@@H](O)[C@H](O)[C@H]7O)[C@H]6O[C@@H]6O[C@H](CO)[C@H](O)[C@H](O)[C@H]6O)C(C)(C)[C@@H]5CC[C@]43C)[C@@H]2CC1(C)C [CHAKASAPONINS I]
- Activity [18]: 68%
- Activity [19]: 79.2%
- Activity [20]: 55.7%
- Activity [21]: 76.4%
- Activity [1]: 10.5 g
